Screens as filed in PubChem BioAssay.
TRPC4 inh: inhibitors of mouse TRPC4 channel. Q9QUQ5. HEK293 TRPC4beta/mu-opioid, DAMGO-evoked Fluo4 calcium flux; stronger effect = lower value. B-score at 10 µM. hit rate 0.39% among 300,000;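 active = B-score over 3 SD under the library average, no early fluorescence shift, positive overall ratio signal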
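System: stable TRPC4beta/mu-opioid receptor HEK293 cells; Dosing: single-point compound dosing; Measured by: Fluo4 Ca2+ flux fluorescence; Read-out basis: per-well B score of integrated baseline-normalized Fluo4 ratio.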
TRPC6 activator: activators of mouse TRPC6 channel. B-score at 10 µM. Q61143. HEK293-TRPC6 membrane potential dye fluorescence; stronger effect = higher value. hit rate 0.13% among 310,000;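 active = B-score of the integrated fluorescence ratio above library mean plus 3 SD, and starting fluorescence ratio within library mean plus 5 SD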;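 note: higher score means more depolarization so channel activation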
Target sequence (Q61143 whole entry, looked up): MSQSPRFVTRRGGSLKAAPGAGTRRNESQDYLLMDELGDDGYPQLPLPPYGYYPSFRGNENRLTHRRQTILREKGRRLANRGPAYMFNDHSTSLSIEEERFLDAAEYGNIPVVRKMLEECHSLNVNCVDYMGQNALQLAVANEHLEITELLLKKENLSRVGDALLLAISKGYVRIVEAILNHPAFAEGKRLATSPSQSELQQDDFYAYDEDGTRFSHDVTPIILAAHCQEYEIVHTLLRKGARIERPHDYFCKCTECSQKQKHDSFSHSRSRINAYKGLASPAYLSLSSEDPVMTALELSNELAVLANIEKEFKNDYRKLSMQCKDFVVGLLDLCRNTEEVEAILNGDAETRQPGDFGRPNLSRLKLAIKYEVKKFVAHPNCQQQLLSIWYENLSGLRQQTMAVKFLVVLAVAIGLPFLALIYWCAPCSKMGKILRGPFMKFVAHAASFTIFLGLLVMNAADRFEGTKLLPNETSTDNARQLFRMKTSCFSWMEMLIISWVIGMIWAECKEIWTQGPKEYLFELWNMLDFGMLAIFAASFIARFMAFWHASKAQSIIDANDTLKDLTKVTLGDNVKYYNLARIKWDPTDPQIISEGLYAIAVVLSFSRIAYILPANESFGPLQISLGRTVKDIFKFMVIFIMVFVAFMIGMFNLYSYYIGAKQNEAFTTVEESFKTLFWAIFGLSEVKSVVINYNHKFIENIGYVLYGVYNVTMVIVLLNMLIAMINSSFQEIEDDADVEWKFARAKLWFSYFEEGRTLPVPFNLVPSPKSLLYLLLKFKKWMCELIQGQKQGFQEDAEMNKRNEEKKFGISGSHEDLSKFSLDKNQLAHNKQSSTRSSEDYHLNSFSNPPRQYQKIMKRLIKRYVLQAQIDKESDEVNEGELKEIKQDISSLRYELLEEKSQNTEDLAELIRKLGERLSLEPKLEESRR
TRPC6 inhibitor: inhibitors of mouse TRPC6 channel; B-score at 10 µM; Q61143; hit rate 1.1% among 310,000; HEK293-TRPC6, membrane potential dye, ACh-evoked depolarization; stronger effect = lower value;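 active = B-score under library mean minus 3 SD, initial fluorescence not abnormally high, positive integrated signal ratio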;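 note: B-score derived from integrated fluorescence ratio over the kinetic read; more negative B-score means stronger inhibition of depolarization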
TRPC4 act: activators of mouse TRPC4 channel; Q9QUQ5; HEK293 TRPC4beta/mu-opioid, Fluo4 calcium fluorescence; stronger effect = higher value; B-score at 10 µM; hit rate 0.49% among 310,000; AID 2237;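 active = B-score above 5 SD of library B-scores, and initial fluorescence ratio not above library mean plus 5 SD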;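 note: positive B-score marks a calcium rise read as TRPC4 activation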
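Test system: HEK293 cells stably co-expressing mouse TRPC4beta and mu-opioid receptor | Schedule: Fluo4 dye loading 45 min at room temperature, 110 s recording | Measured by: Kinetic Fluo4 calcium fluorescence, 5 s baseline at 1 Hz | Evaluation: B score of integrated ratio | Controls: Buffer (low) and maximal DAMGO (high)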
Kir21 block: Kir2.1 (mouse) channel inhibition; HEK293-Kir2.1, FluxOR thallium flux fluorescence; stronger effect = lower value; AID 1672; hit rate 0.85% among 310,000; P35561; B-score at 10 µM;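 active = fluorescence ratio B-score at or below minus 3 SD of library scores, with starting-brightness B-score within 2 SD, cut at about -4.2 in these data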;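 note: channel flux triggered by added potassium and thallium sulfate stimulus; B-score of peak minus minimum fluorescence over baseline after thallium stimulus; more negative B-score means stronger Kir2.1 block with less thallium influx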
TRPC4 potent: TRPC4 (mouse) allosteric potentiation. hit rate 0.42% among 310,000. Q9QUQ5. HEK293 TRPC4beta/mu-opioid, DAMGO EC20, Fluo-4 Ca2+ flux; stronger effect = higher value. B-score at 10 µM;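 active = B-score of calcium response area above 5 SD of library B-scores, with initial fluorescence ratio within 5 SD of library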;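 note: B-score of integrated fluorescence ratio over time as area under calcium response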
HEK293 TRPC6 ctr: counter-screen for TRPC6 modulators: effect in parental HEK293 cells | shares compounds with TRPC6 inhibitor | membrane potential dye fluorescence | membrane potential signal change, % at 10 µM | hit rate 51% among 2,400 | AID 488924;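 active = membrane potential signal moves up or down beyond 5 SD from buffer-only wells, on both duplicate plates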
HEK293 MPD ctr 2: second check of TRPC6 modulator effects in parental HEK293 cells | shares compounds with TRPC6 inhibitor | membrane potential dye fluorescence; after compound, maximal acetylcholine stimulation | inhibition, % at 10 µM | hit rate 14% among 2,400;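 active = membrane potential signal drops by more than 5 SD from the mean control signal, in both duplicate plates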;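 note: plate controls were acetylcholine ECmax control wells for no effect and buffer only wells for full effect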
TRPC4/MOR mod: selectivity of TRPC6 modulators against mouse TRPC4; percent change from control (negative = decrease, positive = increase), % at 10 µM; HEK293 TRPC4/mu-opioid, membrane potential fluorescence; hit rate 69% among 2,400; AID 488927; shares compounds with TRPC6 inhibitor;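 active = membrane potential signal moved up or down beyond 5 SD of buffer control wells, in both duplicate plates, actives on both sides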;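 note: plate controls were assay buffer wells for no effect and DAMGO maximal-effect wells for full effect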
TRPC4/MOR inh 2: second selectivity test of TRPC6 modulators against mouse TRPC4; shares compounds with TRPC6 inhibitor; HEK293 TRPC4/mu-opioid, membrane potential dye fluorescence; stimulated with maximal-effect DAMGO; inhibition, % at 10 µM; hit rate 55% among 2,400; AID 488928;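 active = drop in membrane potential signal beyond 5 SD of the control wells in both duplicate plates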;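 note: TRPC4 counter screen for TRPC6 hits run under conditions tuned for TRPC6 not TRPC4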
TRPC6 inh conf: confirmation of mouse TRPC6 inhibitors. shares compounds with TRPC6 inhibitor. HEK293-TRPC6, membrane potential dye, ACh-evoked depolarization. inhibition, % at 10 µM. hit rate 43% among 3,300. AID 488960;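 active = fluorescence ratio falls more than 5 SD below the full-stimulation control mean, in both duplicate runs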;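 note: integrated fluorescence ratio of peak minus minimum over baseline after agonist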
TRPC6 act conf: mouse TRPC6 activator confirmation; shares compounds with TRPC6 inhibitor; HEK293-TRPC6 membrane potential dye fluorescence, FDSS; activation, % at 10 µM; hit rate 11% among 2,800; AID 488961;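 active = ratio signal rise beyond 5 SD above unstimulated control wells' mean, seen in both duplicate runs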;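 note: plate controls were buffer EC0 wells for no effect and acetylcholine ECmax response for full effect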
* marks the source's active call; other numbers are inactive results. Only some compounds are listed: those with a hit (about 2.9% of all), similar ones and a draw of the others.

`CCCc1ccc(OCc2ccc(C(=O)N/N=C/c3cccnc3)o2)cc1` gave TRPC4 inh inactive, TRPC6 activator inactive, TRPC6 inhibitor inactive, TRPC4 act inactive, Kir21 block 0.33 and TRPC4 potent inactive.
For O=C(C[n+]1ccccc1)N1c2ccccc2Sc2ccccc21 the results were TRPC4 inh inactive, TRPC6 activator inactive, TRPC6 inhibitor -7.86*, TRPC4 act inactive, Kir21 block 0.27, TRPC4 potent inactive, HEK293 TRPC6 ctr inactive, HEK293 MPD ctr 2 82.0%*, TRPC4/MOR mod inactive, TRPC4/MOR inh 2 inactive, TRPC6 inh conf 82.0%* and TRPC6 act conf inactive.
COc1cc(/C=N/O)cc(Br)c1OCc1ccc(Cl)cc1 was read as TRPC4 inh inactive, TRPC6 activator inactive, TRPC6 inhibitor inactive, TRPC4 act inactive, Kir21 block 0.68 and TRPC4 potent inactive.
Screening COc1ccc2c(COC(=O)CCS(=O)(=O)c3ccc(C)cc3)cc(=O)oc2c1 returned TRPC4 inh inactive, TRPC6 activator inactive, TRPC6 inhibitor -5.34*, TRPC4 act inactive, Kir21 block -2.12, TRPC4 potent inactive, HEK293 TRPC6 ctr inactive, HEK293 MPD ctr 2 inactive, TRPC4/MOR mod inactive, TRPC4/MOR inh 2 inactive, TRPC6 inh conf inactive and TRPC6 act conf inactive.
O=C(Nc1cc(C(F)(F)F)ccc1-n1cnc2ccccc21)c1ccccc1 was read as TRPC4 inh inactive, TRPC6 activator inactive, TRPC6 inhibitor -5.26*, TRPC4 act inactive, Kir21 block 0, TRPC4 potent inactive, HEK293 TRPC6 ctr 106.5%*, HEK293 MPD ctr 2 inactive, TRPC4/MOR mod 19.0%*, TRPC4/MOR inh 2 inactive and TRPC6 inh conf 47.0%*.
Screening COC(=O)c1ccc(N2CCN(C)CC2)c(NC(=O)c2sc3ccccc3c2Cl)c1 returned TRPC4 inh inactive, TRPC6 activator inactive, TRPC6 inhibitor -6.73*, TRPC4 act 71*, Kir21 block -0.57, TRPC4 potent inactive, HEK293 TRPC6 ctr -196.5%*, HEK293 MPD ctr 2 inactive, TRPC4/MOR mod -45.5%*, TRPC4/MOR inh 2 73.5%*, TRPC6 inh conf inactive and TRPC6 act conf inactive.
For Cc1ccc(-c2nnc(CSc3nc(C(C)C)nc4sc(C)c(C)c34)o2)cc1 the results were TRPC4 inh inactive, TRPC6 activator inactive, TRPC6 inhibitor -5.55*, TRPC4 act inactive, Kir21 block 2.32, TRPC4 potent inactive, HEK293 TRPC6 ctr inactive, HEK293 MPD ctr 2 inactive, TRPC4/MOR mod inactive, TRPC4/MOR inh 2 inactive, TRPC6 inh conf inactive and TRPC6 act conf inactive.
For CNC(=O)c1c(O)c2cccc3c2n(c1=O)CC3 the results were TRPC4 inh inactive, TRPC6 activator inactive, TRPC6 inhibitor inactive, TRPC4 act inactive, Kir21 block -0.78 and TRPC4 potent inactive.
`COC(=O)c1ccccc1NC(=O)COC(=O)C1CCCCC1` gave TRPC4 inh inactive, TRPC6 activator inactive, TRPC6 inhibitor -5*, TRPC4 act inactive, Kir21 block 2.34, TRPC4 potent inactive, HEK293 TRPC6 ctr 141.5%*, HEK293 MPD ctr 2 inactive, TRPC4/MOR mod 31.0%*, TRPC4/MOR inh 2 inactive and TRPC6 inh conf 41.0%*.
Cc1nnc2sc(-c3cccc(NC(=O)c4cccnc4)c3)nn12 was read as TRPC4 inh inactive, TRPC6 activator inactive, TRPC6 inhibitor -6.52*, TRPC4 act inactive, Kir21 block 0, TRPC4 potent inactive, HEK293 TRPC6 ctr -147.5%*, HEK293 MPD ctr 2 inactive, TRPC4/MOR mod -28.5%*, TRPC4/MOR inh 2 inactive, TRPC6 inh conf inactive and TRPC6 act conf inactive.
Cc1ccc(OCC(=O)NNC(=O)C2CSC3(C)CCC(=O)N23)cc1 (centres undefined) was read as TRPC4 inh inactive, TRPC6 activator inactive, TRPC6 inhibitor inactive, TRPC4 act inactive, Kir21 block 0.73 and TRPC4 potent inactive.
`COc1ccc(CCNC(=O)CC2Nc3cc(C)c(C)cc3NC2=O)cc1OC` (centres undefined) gave TRPC4 inh inactive, TRPC6 activator inactive, TRPC6 inhibitor inactive, TRPC4 act inactive, Kir21 block -0.06 and TRPC4 potent inactive.
Cc1cc(C)c2sc(N(CCN(C)C)C(=O)c3c(F)cccc3F)nc2c1 was read as TRPC4 inh inactive, TRPC6 activator inactive, TRPC6 inhibitor inactive, TRPC4 act inactive, Kir21 block 1.85 and TRPC4 potent inactive.
`c1csc(-c2nc(NCCCN3CCOCC3)c3ccccc3n2)c1` gave TRPC4 inh inactive, TRPC6 activator inactive, TRPC6 inhibitor -7.19*, TRPC4 act inactive, Kir21 block 0, TRPC4 potent inactive, HEK293 TRPC6 ctr -179.5%*, HEK293 MPD ctr 2 inactive, TRPC4/MOR mod -40.0%*, TRPC4/MOR inh 2 71.5%*, TRPC6 inh conf 68.0%* and TRPC6 act conf inactive.
`O=C(O)C1CC(c2ccccc2)=Nc2ccccc2S1` (centres undefined) gave TRPC4 inh inactive, TRPC6 activator inactive, TRPC6 inhibitor -5.35*, TRPC4 act inactive, Kir21 block 1.75, TRPC4 potent inactive, HEK293 TRPC6 ctr 136.5%*, HEK293 MPD ctr 2 inactive, TRPC4/MOR mod 28.0%*, TRPC4/MOR inh 2 inactive and TRPC6 inh conf inactive.
For O=C(Nc1ccc(F)cc1)Nc1ccc(N2CCOCC2)c2nonc12 the results were TRPC4 inh inactive, TRPC6 activator inactive, TRPC6 inhibitor inactive, TRPC4 act inactive, Kir21 block -0.08 and TRPC4 potent inactive.
